From ChEMBL document CHEMBL3102807, “Angustifonines A and B, cytotoxic bisindole alkaloids from Bousigonia angustifolia” (J Nat Prod, 2014)

Assays:
Type in all cases: functional, cell-based
SMMC-7721 = test: Cytotoxicity against human SMMC7721 cells after 48 hrs by MTT assay; settings: SMMC-7721, 48 h
Procedure, shortened: (§1)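 Cells kept in RPMI-1640 or DMEM with 10% FBS, 37 °C, 5% CO2; adherent cells allowed to attach 12 h in 96-well plates. Exposed in triplicate to 0.0625, 0.32, 1.6, 8 and 40 μM for 48 h, cisplatin and paclitaxel as positive controls. MTT (100 μg/well) added for 4 h at 37 °C, lysis in 20% SDS/50% DMF, OD at 595 nm; IC50 by Reed–Muench method.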

A549 = test: Cytotoxicity against human A549 cells after 48 hrs by MTT assay; settings: A549, 48 h; procedure, shortened: as §1
HL-60 = test: Cytotoxicity against human HL60 cells after 48 hrs by MTT assay; settings: HL-60, 48 h; procedure, shortened: as §1
MCF7 = test: Cytotoxicity against human MCF7 cells after 48 hrs by MTT assay; settings: MCF7, 48 h; procedure, shortened: as §1
SW480 = test: Cytotoxicity against human SW480 cells after 48 hrs by MTT assay; settings: SW480, 48 h; procedure, shortened: as §1

Row | Structure (SMILES) | IC50 (SMMC-7721) [µM] | IC50 (A549) [µM] | IC50 (HL-60) [µM] | IC50 (MCF7) [µM] | IC50 (SW480) [µM]
1 | CC[C@]12C=CCN3Cc4c(n(c5ccccc5c4=O)[C@@H](c4cc5c(cc4OC)NC4=C(C(=O)OC)C[C@]6([C@@H](C)O)C=CCN7CC[C@@]45[C@@H]76)C1)[C@@H]32 | 15.3 | 16.2 | 9.6 | 12.1 | 13.9
2 | CC[C@]12C=CCN3Cc4c(n(c5ccccc5c4=O)[C@@H](c4cc5c(cc4OC)NC4=C(C(=O)OC)C[C@]6(CC)C=CCN7CC[C@@]45[C@@H]76)C1)[C@@H]32 | 10.6 | 7.23 | 3.03 | 3.61 | 2.71
3 | CC(=O)O[C@H]1C(=O)[C@@]2(C)[C@H]([C@H](OC(=O)c3ccccc3)[C@]3(O)C[C@H](OC(=O)[C@H](O)[C@@H](NC(=O)c4ccccc4)c4ccccc4)C(C)=C1C3(C)C)[C@]1(OC(C)=O)CO[C@@H]1C[C@@H]2O [PACLITAXEL] | < 0.008 | < 0.008 | < 0.008 | < 0.008 | < 0.008
